# The list is not random: actives were taken first. Their share in the collection is about 4.5%.
# TAAR1 ag: human TAAR1 agonists, primary screen, Fluo-8 calcium fluorescence, CHO RD-HGA16 cells. Trace amine-associated receptor 1 (Homo sapiens), Q96RJ0. vehicle wells 0%, saturating PEA agonist 100%. activation, % at 3 µM. 360,000 compounds, 0.99% hits. AID 624467, 2012;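 active = activation above the mean activation of all test compounds in the run plus 3 SD, cut at about 38% in these data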
#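 System: CHO-derived RD-HGA16 cells with stable Gα16 and human TAAR1 / Times: 17-24 h plating, Fluo-8 75 min 37 °C, 30 min RT / Technique: calcium-sensitive Fluo-8 signal, excitation 470-495, emission 515-575 nm / Measure: % activation relative to PEA EC100 response / Benchmarks: DMSO and PEA EC100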
# OX1R antag-1: antagonists of human orexin 1 receptor (OX1R); Orexin/Hypocretin receptor type 1 (Homo sapiens), O43613; OX1R-expressing cells, FRET antagonist read-out; inhibition, % at 6.6 µM; 330,000 compounds, 1.8% hits; AID 485270, 2010; in the data active = inhibition mostly above about 38%, no sharp cut-off; inactive = mostly below about 40%;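 note: 0% = agonist challenge alone and 100% = reference antagonist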
# Target sequence (O43613 whole entry, looked up): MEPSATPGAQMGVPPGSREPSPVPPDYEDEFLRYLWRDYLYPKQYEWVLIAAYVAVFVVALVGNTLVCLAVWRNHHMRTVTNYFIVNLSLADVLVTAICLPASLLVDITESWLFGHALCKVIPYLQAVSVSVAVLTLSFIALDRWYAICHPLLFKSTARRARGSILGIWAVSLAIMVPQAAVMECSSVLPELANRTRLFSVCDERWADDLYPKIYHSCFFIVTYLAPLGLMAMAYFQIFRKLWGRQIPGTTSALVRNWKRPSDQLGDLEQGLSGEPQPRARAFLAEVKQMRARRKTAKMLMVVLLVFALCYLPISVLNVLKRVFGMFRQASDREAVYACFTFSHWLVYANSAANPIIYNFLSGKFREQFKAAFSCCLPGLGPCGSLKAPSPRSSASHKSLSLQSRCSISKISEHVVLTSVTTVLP
# GPR7 antagonist: GPR7 receptor antagonists, primary screen, cell-based, fluorescence, single concentration | Neuropeptides B/W receptor type 1 (Homo sapiens), P48145 | GPR7-expressing cells, fluorescence antagonist assay | AID 1861, 2009 | 290,000 compounds, 1.1% hits | inhibition, % at 4.4 µM; in the data active = inhibition above about 16%, passing the limit was not always enough;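 note: cells stimulated with the agonist NPW; 0% = agonist with vehicle and 100% = vehicle without agonist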
# CHO parental Ca: ATP-evoked calcium signal inhibitors, parental CHO, primary screen, counter-screen for OX1R antagonist project, cell-based, fluorescence, Fluo-8 calcium dye | parental CHO-K1, ATP-induced calcium, Fluo-8 fluorescence | inhibition, % at 5.6 µM | 330,000 compounds, 0.63% hits | AID 463079, 2010;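 active = inhibition above that plate's mean sample inhibition plus 3 SD, cut at about 26% in these data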;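 note: 0% = ATP-challenged DMSO wells and 100% = DMSO wells without ATP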
#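 Assay system: parental CHO cells; Read-out basis: percent inhibition of ATP-evoked calcium rise, normalized to controls; Benchmarks: ATP and no-ATP DMSO wells; Compound dosing: single nominal dose of 5.6 µM per compound; Signal: Fluo-8 calcium dye fluorescence; Also added: ATP as calcium-mobilizing challenge; Repeats: singlicate.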
# OX1R antag-2: OX1R (HCRTR1) antagonists, primary screen, fluorescence, CHO/OX1R cells, Fluo-8 calcium, orexin A; Orexin/Hypocretin receptor type 1 (Homo sapiens), O43613; Fluo-8 calcium fluorescence; inhibition, % at 5 µM; 330,000 compounds, 0.43% hits; AID 434989, 2010;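 active = inhibition above its plate's threshold, mean inhibition of all tested compounds on the plate plus 3 SD, cut at about 37% in these data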;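 note: 0% = orexin A challenge wells and 100% = SB-334867-A antagonist wells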
# TAAR1 antag: human TAAR1 antagonists, primary screen, Fluo-8 calcium fluorescence, CHO RD-HGA16 cells. inhibition, % at 3 µM. antagonist. 360,000 compounds, 1.5% hits. Trace amine-associated receptor 1 (Homo sapiens), Q96RJ0;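 active = inhibition above a per-plate cutoff, the mean inhibition of test compounds on that plate plus 3 SD, cut at about 49% in these data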;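 note: 0% = DMSO plus EC80 beta-PEA response and 100% = DMSO alone without agonist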
#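 test system = CHO RD-HGA16 cells bearing hTAAR1 | replication = singlicate | controls = DMSO-only wells and EC80 β-PEA-stimulated wells | reagent = EC80 β-phenethylamine stimulus | read-out basis = percent inhibition of PEA-evoked calcium signal, max/basal emission ratio | schedule = seeding 17-24 h prior, 75-min 37 °C, 30-min RT dye loading | signal = kinetic Fluo-8 calcium fluorescence measurement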
# * = called active by the depositor; . = no result shown; ! = not active in a repeat.
SMILES,TAAR1 ag,OX1R antag-1,GPR7 antagonist,CHO parental Ca,OX1R antag-2,TAAR1 antag
CC(C)(C)c1ccc(NC(=O)COC(=O)C2(C)CC2(Cl)Cl)cc1 (centres undefined),8,18,-7,3,-6,52*
COC(/C(=N/O)c1ccc(Cl)cc1)c1ccccc1 (centres undefined),8,31,-3,60*,13,33
Cc1nc(C)c(-c2ccn(S(=O)(=O)c3ccc(Cl)cc3)n2)o1,1,3,19*,-8,-23,-6
COc1ccc(CNC(=O)CCNS(=O)(=O)c2cccc3nsnc23)cc1,1,46,-12,-6,-15,9
CCN(CC(O)Cn1c2ccccc2c2ccccc21)S(=O)(=O)c1ccc(C)cc1 (centres undefined),9,11,-9,-20,1,23
O=C(Nc1ccccc1)c1ccc[n+](Cc2ccc([N+](=O)[O-])cc2)c1,3,63*,0,-8,-11,-5
O=[N+]([O-])c1ccc(Cl)c(S(=O)(=O)/N=C(/c2ccccc2)N2CCOCC2)c1,-1,51*,-5,-4,-19,-19
NC(=S)N=Nc1ccc(O)cc1,2,.,.,.,.,-13
COC(=O)C1=C(C)N(C)C(=NCc2ccccc2)NC1c1cccc(Cl)c1 (centres undefined),6,.,.,.,.,33
Cn1c2ccccc2c(=O)c2cc(C#CC3=CCCCC3)ccc21,3,37*,.,-29,0,21
CC1(C(=O)Nc2ccc3c(c2)OCCO3)CSCC(=O)N1Cc1ccco1 (centres undefined),0,.,.,.,.,0
O=[N+]([O-])c1ccc(O)c(CNCc2ccccc2)c1,3,.,.,.,.,5
Nc1ccc(C(=O)N2CCN(S(=O)(=O)c3ccc(Cl)s3)CC2)cc1[N+](=O)[O-],4,17,.,4,-24,20
COc1ccc(-c2csc(NC(C)=O)n2)cc1OC,3,12,2,7,-15,0
CN(C)C(CNS(=O)(=O)c1ccc(Cl)cc1F)c1ccco1 (centres undefined),0,-1,.,-15,-13,6
O=C(/C=C/c1ccc([N+](=O)[O-])cc1)NC1CC2CCC1C2 (centres undefined),2,39,16,-23,-21,-10
COc1ccc2c(c1)c1nnc(SCC(=O)NC3CC3)nc1n2C,-2,85*,-7,-10,-11,6
CN1CCN(c2ccccc2NC(=O)c2cccc([N+](=O)[O-])c2)CC1,0,27,-12,-13,-29,0
COc1cc(C(=O)NNC(=O)c2ccc3c(c2)OCCO3)cc(OC)c1OC,4,-2,.,-3,-9,-6
CCN(CC)C(=O)c1cccc(-c2csc(C(O)c3cccc(Cl)c3)n2)c1 (centres undefined),3,.,.,.,.,57*
O=C(c1ccc([N+](=O)[O-])o1)N1CCN(Cc2ccccc2)CC1,5,30*,22,0,-15,10
O=C(Nc1ccc(Cl)c(C(F)(F)F)c1)[C@@H]1CC=C[C@@H]2CCN(C3CC3)C(=O)[C@@H]21,10,62*,.,-27,-10,-2
CCNC(=O)C1CCCN1S(=O)(=O)c1ccc2ccccc2c1 (centres undefined),5,16,-8,-6,-20,-18
COC(=O)[C@]12CCCCC=C1N(Cc1ccc3c(c1)OCO3)C(=O)[C@H](CC(=O)N1CCC(c3ccccc3)CC1)C2,1,.,.,.,.,56*
O/N=C(\c1ccc(Cl)cc1)c1cc2ccccc2o1,-1,13,-1,33*,-10,34
SMILES,TAAR1 ag,OX1R antag-1,GPR7 antagonist,CHO parental Ca,OX1R antag-2,TAAR1 antag
O=C(CN1CCN(S(=O)(=O)N2CCCCC2)CC1)Nc1ccc(Cl)c(Cl)c1,10,21,1,32*,-5,20
O=C(NCCN1CCC(n2c(=O)[nH]c3ccccc32)CC1)c1ccc(F)cc1Cl,6,.,.,.,.,17
Cc1ccc(N=C2NC(=O)/C(=C/c3cccn3C)S2)cc1,3,17,-5,-16,21,-25
COCCNc1ncnc2c1cnn2-c1ccc(Cl)cc1,4,13,20*,-4,4,1
Nc1[nH]c(=O)ncc1-c1ccc([N+](=O)[O-])cc1,2,.,.,.,.,-11
COc1ccc(CCn2c(=N)c(C(=O)NCC3CCCO3)cc3c(=O)n4cccc(C)c4nc32)cc1 (centres undefined),4,35*,-22,-17,-38,11
CCN(CC)S(=O)(=O)c1ccc(C(=O)NCC(=O)NCc2ccc3c(c2)OCO3)cc1,1,.,.,.,.,-3
CCN1CCN(Cc2ccc(NC(=O)c3cc(NC(=O)c4cc5cccc(OC)c5o4)cc(OC)c3)cc2C(F)(F)F)CC1,11,21,.,-3,-19,59*!
CCCS(=O)(=O)NC(=O)C1(C)CCN(C(=O)c2cccc(C)c2C)C1 (centres undefined),0,.,.,.,.,-1
COc1ccc(-c2nn(-c3ccccc3)cc2C=O)cc1[N+](=O)[O-],6,29,-2,12,8,49*
O=C1NC[C@@H](CCCCN2C[C@H](Cc3ccc(O)cc3)N(CCc3ccc(O)cc3)C(=O)C2=O)N(CCc2ccc(O)cc2)C1=O,0,.,.,.,.,1
CN(C)CCCN(C(=O)CCc1ccccc1)c1nc2c(F)cccc2s1,14,11,21*,-20,-28,-9
O=C(Cn1sc2ccccc2c1=O)Nc1ccc(Br)cc1,39*,.,.,.,.,24
C[C@@H]1CN([C@H](C)CO)C(=O)CCCn2cc(nn2)CO[C@H]1CN(C)S(=O)(=O)c1ccc(C#N)cc1,0,.,.,.,.,4
Cc1ccc(C(=O)Nc2ccccc2C(=O)O)cc1NC(=O)COc1c(C)cccc1C,20,41*,-14,-8,-21,31
COc1ccc(NC(=O)c2ccc3ccccc3c2)cc1,16,11,14,42*,-3,3
CCC(=O)Nc1ccc2c(c1)Cc1cc([N+](=O)[O-])ccc1-2,2,.,.,.,.,0
O=C(CCNC(=O)c1ccc([N+](=O)[O-])cc1)NCc1ccccc1,2,.,.,.,.,9
COc1ccc(NC(=O)c2ccc(CNS(=O)(=O)c3cccc(OC)c3)cc2)cc1,13,22,-2,2,-3,7
O=C(Nc1nnc(C(F)(F)F)s1)c1ccc(Br)s1,8,49*,5,26*,7,-24
Cn1c(=O)c(=O)n(C)c2cc(S(=O)(=O)N3CCN(Cc4ccccc4)CC3)ccc21,12,16,-7,-7,-29,3
O=c1oc2ccc(C#CC3(O)CCCCC3)cc2cc1-n1cc(C2(O)CCCCC2)nn1,27,6,.,-7,3,53*
CC(=O)N1CCOc2ccc(S(=O)(=O)NCCc3cccc(C)c3)cc21,47*,10,0,-15,-19,8
